In ChEMBL document CHEMBL1143932, “Biochemical and biological properties of 5-bromotubercidin: differential effects on cellular DNA-directed and viral RNA-directed RNA synthesis” (Bioorg Med Chem, 2008):
The source made the active and inactive calls. No cut-off for these calls is given here.

Columns and labels:
Oryctolagus cuniculus [1] = species: Oryctolagus cuniculus; experiment: Activity of rabbit liver adenosine kinase
Summary of the method: (§1)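 Adenosine kinase partially purified from rabbit liver. Assay in 20 mM KPO4 pH 5.8 with 0.7 mM ATP, 0.25 mM phosphoenol pyruvate, 0.5 mM MgCl2, 50 mM KCl, pyruvate kinase and 7–70 µM radioactive nucleoside substrate, at 25 °C. Reaction stopped with 0.25 M perchloric acid. Nucleotides separated by paper electrophoresis at pH 3.5 and counted by scintillation. Km, Ki and relative Vmax (adenosine = 100) derived.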

Oryctolagus cuniculus [2] = species: Oryctolagus cuniculus; experiment: Activity of rabbit liver adenosine kinase relative to adenosine; summary of the method: as §1
L2 = experiment: Growth inhibition of mouse L2 cells at 15 uM

Compound | Km (Oryctolagus cuniculus [1]) [µM] | Vmax (Oryctolagus cuniculus [1]) [µM/min] | Activity (Oryctolagus cuniculus [2]) | Activity (L2)
Nc1ncnc2c1ncn2[C@@H]1O[C@H](CO)[C@@H](O)[C@H]1O | 5.5 | 3.13 |  | 
Nc1ncnc2c1ccn2[C@@H]1O[C@H](CO)[C@@H](O)[C@H]1O | 9.5 | 3.57 | 114 | Active
